In publication PMC2873786 (Organic & biomolecular chemistry, 2009):
Read-outs that look alike come from different tables or passages of the source.

Assays:
[1] = target: T1, oCOX-1 peroxidase (Ovis aries, UniProt P05979); test: Effect on reduction of PPHP to PPA; format: biochemical, ovine; conditions: for increase in peroxidase activity of oCOX-1: at a concentration of 1 mM, PPHP to PPA; for peroxidase activation at low concentration: at 100 μM, compared with 1-3
T1 sequence (P05979 25-600): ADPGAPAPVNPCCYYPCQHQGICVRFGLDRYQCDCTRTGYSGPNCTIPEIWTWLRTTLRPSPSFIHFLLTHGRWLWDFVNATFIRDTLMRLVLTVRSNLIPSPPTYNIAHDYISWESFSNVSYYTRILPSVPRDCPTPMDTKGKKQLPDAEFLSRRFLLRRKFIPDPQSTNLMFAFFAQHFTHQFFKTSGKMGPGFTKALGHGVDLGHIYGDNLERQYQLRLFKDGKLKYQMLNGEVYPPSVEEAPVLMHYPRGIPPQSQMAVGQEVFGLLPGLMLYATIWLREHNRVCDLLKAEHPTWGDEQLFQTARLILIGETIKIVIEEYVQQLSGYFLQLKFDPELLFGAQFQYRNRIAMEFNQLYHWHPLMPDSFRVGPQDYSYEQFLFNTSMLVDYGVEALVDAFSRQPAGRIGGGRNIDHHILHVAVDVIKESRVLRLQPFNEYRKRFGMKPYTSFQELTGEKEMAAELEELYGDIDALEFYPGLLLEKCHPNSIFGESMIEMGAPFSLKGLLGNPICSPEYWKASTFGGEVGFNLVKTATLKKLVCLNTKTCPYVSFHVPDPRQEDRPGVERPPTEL
In short: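 Ovine COX-1 was held 30 min on ice with 2 equiv hematin in Tris·HCl pH 8.0 without phenol. It was warmed 5 min at 37 °C with or without compound. PPHP (10 μM final) was prewarmed 2 min. The reaction was started with enzyme at 5.4 nM and quenched after 8 s with ice-cold ether–methanol–citric acid. The organic phase was dried under nitrogen, redissolved in 65% methanol–water, and analysed by HPLC for PPA formation.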

[2] = target: T2, ovine COX-1 (Ovis aries, UniProt P05979); test: Inhibition of oCOX-1; format: biochemical; conditions: for oCOX-1 inhibition, fold less effective than 1: relative to 1; for oCOX-1 inhibition (prostaglandin biosynthesis), fold more effective than ApAP: relative to ApAP
T2 sequence (P05979 25-600): T1 sequence (P05979 25-600)
In short: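 Ovine COX-1 was purified from ram seminal vesicles and held 30 min on ice with 2 equiv hematin in Tris·HCl pH 8.0 plus 500 μM phenol. It was then warmed 2 min at 37 °C with compound. The reaction used [¹⁴C]arachidonic acid (0.5 μM final, prewarmed 30 s) and was started with enzyme at 5.4 nM. It was quenched after 8 s with acidic ether–methanol containing BHA. Products were resolved by radio-TLC. Activity was expressed as % of control, 4–6 values per point.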

[3] = target: T3, oCOX-1 (Ovis aries, UniProt P05979); test: pH-dependent inhibition of COX-1; format: biochemical, ovine; conditions: pH 6.6 to 8.5; 0.5 mM 1; 1.0 mM 2 and 3
T3 sequence (P05979 25-600): T1 sequence (P05979 25-600)
In short: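 COX-1 radiolabelled arachidonic acid (0.5 μM) assay: hematin-reconstituted enzyme at 5.4 nM, 8 s reaction at 37 °C, radio-TLC. Buffers were Tris·HCl at pH 8.5, 8.0 and 7.4, and sodium phosphate at pH 8.0, 7.4 and 6.6, all with 500 μM phenol. Compound was present at 0.5 or 1.0 mM final. Activity was expressed as % of the uninhibited control in the same buffer and pH. Significance was tested by Student t-test.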

[4] = Anodic peak potentials by differential pulse voltammetry; format: physicochemical; conditions: 298 K versus Ag/AgCl, at the pKa
In short: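 Glassy carbon working electrode (alumina-polished between trials), Ag/AgCl reference, platinum wire counter. Buffer was 10 mM potassium phosphate with KCl electrolyte, pH set with KOH or HCl. Compound was added from a 25 mM ethanol stock, pH was measured, and the solution was argon-purged 1 min. DPV used 0.05 s pulse width, 0.2 s pulse period and 10 mV/s at 298 K. […].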

[5] = Spectrophotometric determination of pKa values; format: physicochemical; conditions: 298 K, 10 mM potassium phosphate, 200 mM KCl, spectrophotometry
In short: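 UV spectra were recorded in buffer at varied pH, blank first. Compound was added from a 25 mM ethanol stock and the pH was remeasured. Aryloxide fraction came from absorbance at λmax, normalised between low- and high-pH limits. pKa was obtained by fitting the fraction versus pH to a sigmoidal function.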

[6] = Inhibited autoxidation of styrene; conditions: for kinh: 303 K in chlorobenzene, initiated by AMVN, styrene autoxidation; for inhibition rate constant, fold lower than for 1: relative to 1
[7] = calculated, gas-phase; ref 18c; cited from earlier work
[8] = cited from earlier work
[9] = B3LYP calculated gas-phase O–H BDEs, ionization potentials and acidities; conditions: predicted; 5a vs 2, 6a vs 3
[10] = test system: HepG2 cells; test: Cytotoxicity assay with HepG2 cell line; format: cell-based, human; conditions: for decrease of total intracellular ATP concentration compared to control: 2 mM (highest exposure level); for intracellular ATP levels, fold control levels: HepG2, 24 h exposure
In short: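 HepG2 cells (ATCC) were grown in DMEM with 10% FBS, non-essential amino acids, penicillin–streptomycin, pyruvate and glutamine, under 5% CO₂ at 37 °C. Cells were seeded at 10⁵ cells/mL with ethanol or water vehicle below 0.5%. Serial compound dilutions, up to 2 mM, were applied for 24 h with 2–3 replicates per dose. Cells were lysed for 5 min and ATP read by luciferin–luciferase luminescence after 10 min at room temperature. Values were taken relative to untreated control.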

[11] = target: T4, soybean lipoxygenase-1 (sLOX-1) (Glycine max, UniProt P08170); test: Inhibition of sLOX-1; format: biochemical; conditions: up to 0.25 mM
T4 sequence (P08170 1-839): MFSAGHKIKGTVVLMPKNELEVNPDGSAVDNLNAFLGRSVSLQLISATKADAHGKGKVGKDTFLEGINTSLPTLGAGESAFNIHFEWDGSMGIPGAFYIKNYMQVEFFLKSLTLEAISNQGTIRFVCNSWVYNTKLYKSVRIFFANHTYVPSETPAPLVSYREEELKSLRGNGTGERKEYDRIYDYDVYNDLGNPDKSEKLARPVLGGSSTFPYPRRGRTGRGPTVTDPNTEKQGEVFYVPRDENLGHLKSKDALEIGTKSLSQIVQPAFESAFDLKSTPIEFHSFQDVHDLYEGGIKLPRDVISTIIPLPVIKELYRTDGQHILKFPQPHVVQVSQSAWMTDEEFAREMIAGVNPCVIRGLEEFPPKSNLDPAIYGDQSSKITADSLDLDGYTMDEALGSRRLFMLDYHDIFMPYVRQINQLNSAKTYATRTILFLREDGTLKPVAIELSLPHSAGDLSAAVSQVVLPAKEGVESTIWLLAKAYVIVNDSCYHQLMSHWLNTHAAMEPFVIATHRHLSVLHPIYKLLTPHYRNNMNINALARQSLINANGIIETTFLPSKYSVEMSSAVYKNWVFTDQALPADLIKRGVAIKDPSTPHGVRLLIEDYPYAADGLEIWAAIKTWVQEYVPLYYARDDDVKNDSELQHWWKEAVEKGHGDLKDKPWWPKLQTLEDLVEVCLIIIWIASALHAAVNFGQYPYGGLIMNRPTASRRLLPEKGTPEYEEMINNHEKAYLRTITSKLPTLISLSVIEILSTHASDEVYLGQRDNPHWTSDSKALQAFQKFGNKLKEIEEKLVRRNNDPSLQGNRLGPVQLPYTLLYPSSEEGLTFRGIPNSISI
In short: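 Soybean LOX-1 was purified from a commercial preparation. Linoleic acid (20 μM) was in 100 mM borate pH 9.2. Compound was added from ethanol at […] final (<5% ethanol), then enzyme at 3 nM final. Initial rates (<10% conversion) were followed at 234 nm as 13-HPODE formation. Rates were expressed relative to no-compound controls, 4–6 values per point, and IC50 was derived.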

[12] = reference antioxidants; ref 27b; cited from earlier work

increase in peroxidase activity of oCOX-1 [1]	pH-dependence of oCOX-1 inhibition [3]	Epa @ pKa [4] [V]	pKa [5]	SMILES	kinh [6]	IP [7] [kcal/mol]	O–H BDE [7] [kcal/mol]	stability under ambient conditions [8]	other results
–	–	0.31	8.18	CN(C)c1ncc(O)cn1 [6a]	1.1 × 10^6 ^d M^−1 s^−1	174.6	78.3	quite stable	peroxidase activation at low concentration [1]: greater peroxidase activation; oCOX-1 inhibition (prostaglandin biosynthesis), fold more effective than ApAP [2]: ca. 12 fold; O–H BDE lower than in 2 and 3 [9]: 5 to 6 kcal/mol; decrease of total intracellular ATP concentration compared to control ([10]; HepG2, 24 h): 31.3 ± 1.0%; intracellular ATP concentration relative to control ([10]; HepG2, 24 h, beyond 1 mM): at or above the control; intracellular ATP levels, fold control levels ([10]; 100 μM): ca. 1.8 fold
–	–	0.12	9.27	CN(C)c1ccc(O)cn1 [5a]	4.8 × 10^6 ^d M^−1 s^−1	164.6	77.0	quite stable	effect on peroxidase activity at higher concentration ([1]; above 100 μM): abolishes peroxidase activity; peroxidase activation at low concentration [1]: greater peroxidase activation; oCOX-1 inhibition (prostaglandin biosynthesis), fold more effective than ApAP [2]: ca. 12 fold; O–H BDE lower than in 2 and 3 [9]: 5 to 6 kcal/mol; effect on ATP production ([10]; HepG2, 24 h, by 500 μM exposure): eliminating ATP production; intracellular ATP levels, fold control levels ([10]; 10 μM): ca. 1.75 fold; cytotoxicity in preliminary HepG2 viability assays ([10]; HepG2 cell culture): relatively toxic

Second part, the compound before the results:

SMILES	increase in peroxidase activity of oCOX-1 [1]	pH-dependence of oCOX-1 inhibition [3]	Epa @ pKa [4] [V]	pKa [5]	kinh [6]	IP [7] [kcal/mol]	O–H BDE [7] [kcal/mol]	stability under ambient conditions [8]	other results
CC(=O)Nc1ccc(O)cn1 [compound 2]	only slightly	markedly improved at higher pH	0.48	8.28	40000 M⁻¹ s⁻¹	–	–	–	oCOX-1 inhibition, fold less effective than 1 [2]: ca. 1.6 fold; inhibition rate constant, fold lower than for 1 [6]: 12.5 fold
CC(=O)Nc1ncc(O)cn1 [compound 3]	only slightly	markedly improved at higher pH	1.02	5.89	10000 M⁻¹ s⁻¹	–	–	–	oCOX-1 inhibition, fold less effective than 1 [2]: ~3 fold; inhibition rate constant, fold lower than for 1 [6]: 50 fold
CC(=O)Nc1ccc(O)cc1 [compound 1, Acetaminophen, reference compound]	11 fold	did not change significantly	0.32	–	500000 M⁻¹ s⁻¹	–	–	–	IC50 [2]: 250 µM; decrease of total intracellular ATP concentration compared to control ([10]; HepG2, 24 h): 24.8 ± 1.0%; kinh ([6]; listed as ApAP): 500000 M⁻¹ s⁻¹; inhibition rate constant, fold larger than that of BHT ([6]; relative to BHT): ~4 fold; inhibition of sLOX-1 [11]: does not inhibit
Cc1cc(C(C)(C)C)c(O)c(C(C)(C)C)c1 [BHT, butylated hydroxytoluene]	–	–	–	–	–	–	–	–	kinh [12]: 140000 M⁻¹ s⁻¹
CN(C)c1ccc(O)cc1 [4a, reference compound]	–	–	–	–	–	157.7	76.0	too unstable	–
Cc1c(C)c2c(c(C)c1O)CC[C@@](C)(CCC[C@H](C)CCC[C@H](C)CCCC(C)C)O2 [α-tocopherol]	–	–	–	–	–	–	–	–	kinh [12]: 3.2e+06 M⁻¹ s⁻¹
